Results: ChEMBL document CHEMBL4033799, “Stable and Long-Lasting, Novel Bicyclic Peptide Plasma Kallikrein Inhibitors for the Treatment of Diabetic Macular Edema” (J Med Chem, 2018)
Each block holds one compound with its values, some of them ahead of it. Active and inactive are the calls of the source. The rule behind the calls is not given here. *1 amine or outer side, *2 acyl side, *3 side chain or, on linkers, in order; H or OH if unused. Where a SMILES comes first, the peptide text is derived from it. Bridges are numbered along the chain shown (N, C = ends). TBMB = c1c(C[*:1])cc(C[*:3])cc1C[*:2]

Key:
Coagulation factor X = Coagulation factor X (Homo sapiens, UniProt P00742); experiment: Inhibition of recombinant human C-terminal 10His-tagged factor Xa (24 to 488 residues) expressed in baculovirus derived insect sf21 cells using fluorogenic Mca-RPKPVE-Nval-WRK(Dnp)-NH2 peptide as substrate by fluorescence based assay
Method in brief: (§1)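 Human serine proteases were assayed with substrates and conditions set by each supplier's recommendations. Peptides were first screened at 50 μM. Where inhibition was detected, Ki was determined from activity across peptide concentrations using a tight-binding rate equation.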

Mus musculus = experiment: Antidiabetic activity in STZ-induced diabetic C57BL/6J mouse model assessed as reduction in retinal vascular permeability at 100 ug administered 4 times via ivt measured at 8 weeks post diabetes onset relative to control; format: functional
Method in brief: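 Diabetes was induced with STZ in male C57BL/6J mice. Peptide was given as repeated intravitreal injections (4 × 100 μg). Retinal permeability was read as FITC-BSA extravasation 8 weeks after diabetes onset and compared with vehicle-treated diabetic mice. The anti-VEGFR2 antibody DC101 (6.2 μg/eye, single dose) served as positive control.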

Prothrombin = Prothrombin (Homo sapiens, UniProt P00734); experiment: Inhibition of recombinant human alpha thrombin using fluorogenic peptide as substrate by fluorescence based assay
Method in brief: (§2)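 Panel of human serine proteases. Substrates and assay conditions followed each supplier's recommendations. Peptides were first screened at 50 μM. Where inhibition was detectable, hydrolytic activity was measured across a range of peptide concentrations. Ki was obtained by fitting to the tight-binding inhibitor rate equation.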

Kallikrein-6 = Kallikrein-6 (Homo sapiens, UniProt Q92876); experiment: Inhibition of recombinant human C-terminal His-tagged KLK6 isoform 1 (1 to 244 residues) expressed in HEK293 cells using fluorogenic Boc-QARAMC peptide as substrate by fluorescence based assay; method in brief: as §1
Rattus norvegicus [1] = experiment: Antiinflammatory activity in ip dosed Sprague-Dawley rat carrageenan-induced paw edema model assessed as inhibition of edema pretreated for 15 mins followed by carrageenan challenge measured up to 6 hrs; format: functional, organism-based
Method in brief: (§3)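 Male Sprague-Dawley rats received peptide IP (30, 10 or 3 mg/kg), or indomethacin IP at 5 mg/kg, 15 min before subplantar carrageenan. Paw volume was followed over time against a vehicle group.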

Rattus norvegicus [2] = experiment: Antiinflammatory activity in Sprague-Dawley rat carrageenan-induced paw edema model assessed as inhibition of paw edema AUC (0 to 2 hrs) at 10 to 30 mg/kg, ip pretreated for 15 mins followed by carrageenan challenge; format: functional, organism-based; method in brief: as §3
[3] = biological target: T1, Complement C1s subcomponent (Homo sapiens, UniProt P09871); experiment: Inhibition of recombinant human C-terminal 6His-tagged complement component C1s (1 to 688 residues) expressed in mouse NS0 cells using fluorogenic Z-Lys-SBzl peptide as substrate after 5 mins by fluorescence based assay; method in brief: as §1
T1 sequence (P09871 whole entry): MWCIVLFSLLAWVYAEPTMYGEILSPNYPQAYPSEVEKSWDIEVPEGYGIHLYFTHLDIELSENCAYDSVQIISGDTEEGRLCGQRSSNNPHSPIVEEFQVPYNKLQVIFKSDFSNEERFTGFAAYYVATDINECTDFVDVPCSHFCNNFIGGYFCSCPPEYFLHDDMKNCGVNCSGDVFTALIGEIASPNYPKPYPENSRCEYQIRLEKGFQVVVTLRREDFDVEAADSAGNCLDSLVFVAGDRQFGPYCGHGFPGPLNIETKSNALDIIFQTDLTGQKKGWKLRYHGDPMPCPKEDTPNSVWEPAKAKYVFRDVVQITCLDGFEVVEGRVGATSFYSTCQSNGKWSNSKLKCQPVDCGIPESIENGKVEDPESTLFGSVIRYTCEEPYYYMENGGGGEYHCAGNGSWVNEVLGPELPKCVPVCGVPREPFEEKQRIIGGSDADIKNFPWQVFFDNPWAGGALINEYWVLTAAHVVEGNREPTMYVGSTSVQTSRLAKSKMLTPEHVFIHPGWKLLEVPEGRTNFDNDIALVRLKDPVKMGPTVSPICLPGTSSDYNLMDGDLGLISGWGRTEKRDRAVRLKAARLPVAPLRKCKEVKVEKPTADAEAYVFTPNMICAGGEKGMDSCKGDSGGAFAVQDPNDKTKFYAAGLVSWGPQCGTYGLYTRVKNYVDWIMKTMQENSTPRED

Oryctolagus cuniculus = species on record: Oryctolagus cuniculus; experiment: Inhibition of plasma kallikrein in rabbit plasma using HMWK as substrate assessed as suppression of kaolin-activated protein induced bradykinin release at 2 uM preincubated for 15 mins followed by substrate addition measured after 15 min by ELISA
Cathepsin G = biological target: T2, Cathepsin G (Homo sapiens, UniProt P08311); experiment: Inhibition of recombinant human Cathepsin-G; method in brief: as §2
T2 sequence (P08311 whole entry): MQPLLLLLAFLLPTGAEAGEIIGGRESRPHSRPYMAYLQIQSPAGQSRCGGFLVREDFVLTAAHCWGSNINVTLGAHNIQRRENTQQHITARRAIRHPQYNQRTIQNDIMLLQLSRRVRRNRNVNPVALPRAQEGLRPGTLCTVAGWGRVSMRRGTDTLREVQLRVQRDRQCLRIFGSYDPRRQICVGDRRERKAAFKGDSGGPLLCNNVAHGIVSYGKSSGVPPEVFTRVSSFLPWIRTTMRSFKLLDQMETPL

Plasma [4] = experiment: Drug metabolism in rat plasma assessed as (5R,8S,11S,14S,17S,20S,23R)-29-[[(2R)-2-acetamido-3-[[(1S)-2-hydroxy-1-(hydroxymethyl)-2-oxo-ethyl]amino]-3-oxo-propyl]sulfanylmethyl]-5-amino-14-(3-amino-3-oxo-propyl)-17-(carboxymethyl)-11-(1H-imidazol-5-ylmethyl)-8,20-diisobutyl-6,9,12,15,18,21-hexaoxo-3,25-dithia-7,10,13,16,19,22-hexazabicyclo[25.3.1]hentriaconta-1(31),27,29-triene-23-carboxylic acid metabolite formation at 50 uM after 18 hrs by MALDI-TOF analysis; format: ADME, cell-free
Method in brief: (§4)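 Peptide from a 1 mM DMSO stock was diluted to 50 μM in citrated mouse, rat or human plasma and incubated at 37 °C for up to 2 days. Samples taken at time points were quenched in 1:1 acetonitrile/methanol and centrifuged. The supernatant was mixed with ammonium bicarbonate in acetonitrile/water, and parent peptide and metabolites were detected by MALDI-TOF.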

[5] = Half life in human vitreous humor at 1 uM measured up to 24 hrs by LC-MS/MS analysis; format: ADME, tissue-based
Method in brief: (§5)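 Peptide from a 0.16 mM DMSO stock was added to human, rat or mouse plasma (final 4 μM) or to homogenized human vitreous (final 1 μM), with internal standard. Samples were incubated at 37 °C for up to 24 h and extracted with water/acetonitrile/methanol 1:3:3.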

[6] = Half life in human plasma at 4 uM measured up to 24 hrs by LC-MS/MS analysis; format: ADME, cell-free; method in brief: as §5
Plasma [7] = experiment: Drug metabolism in human plasma assessed as deltaLeu6 metabolite formation at 50 uM after 18 hrs by MALDI-TOF analysis; format: ADME, cell-free; method in brief: as §4
Plasma kallikrein [8] = biological target: Plasma kallikrein (Homo sapiens, UniProt P03952); experiment: Inhibition of human plasma kallikrein using fluorogenic H-Pro-Phe-Arg-AMC peptide as substrate preincubated for 15 mins followed by substrate addition measured by fluorescence-based assay; details: read-out: Ki(app)
Plasma kallikrein [9] = biological target: Plasma kallikrein (Rattus norvegicus, UniProt P14272); experiment: Inhibition of recombinant Sprague-Dawley rat plasma kallikrein using fluorogenic H-Pro-Phe-Arg-AMC peptide as substrate preincubated for 15 mins followed by substrate addition measured by fluorescence-based assay; details: read-out: Ki(app)
[10] = Plasma clearance in Sprague-Dawley rat at 10 mg/kg, iv administered as infusion over 1 hr measured up to 240 mins post dose by LC-MS/MS analysis; format: ADME, organism-based
Method in brief: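 Groups of 2 male Sprague-Dawley rats; 10 mg/kg infused into the jugular vein over 1 h. Serial blood drawn via tail-vein cannulae at 5–240 min into EDTA tubes and processed to plasma. Plasma assayed by LC-MS/MS against a 16–4000 ng/mL calibration line in control rat plasma.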

Plasma [11] = experiment: Drug metabolism in rat plasma assessed as (5R,8S,11S,14S,17S,20S,23R)-29-[[(2R)-2-acetamido-3-hydroxy-3-oxo-propyl]sulfanylmethyl]-5-amino-14-(3-amino-3-oxo-propyl)-17-(carboxymethyl)-11-(1H-imidazol-5-ylmethyl)-8,20-diisobutyl-6,9,12,15,18,21-hexaoxo-3,25-dithia-7,10,13,16,19,22-hexazabicyclo[25.3.1]hentriaconta-1(31),27,29-triene-23-carboxylic acid metabolite formation at 50 uM after 18 hrs by MALDI-TOF analysis; format: ADME, cell-free; method in brief: as §4
[12] = Half life in rat plasma at 4 uM measured up to 24 hrs by LC-MS/MS analysis; format: ADME, cell-free; method in brief: as §5
[13] = Half life in mouse plasma at 4 uM measured up to 24 hrs by LC-MS/MS analysis; format: ADME, cell-free; method in brief: as §5
(UniProt A0A8D1M4K5) = experiment: Inhibition of pig plasma kallikrein using fluorogenic H-Pro-Phe-Arg-AMC peptide as substrate preincubated for 15 mins followed by substrate addition measured by fluorescence-based assay; set-up: species or system Sus scrofa; details: read-out: Ki(app)
[14] = Inhibition of rabbit plasma kallikrein using fluorogenic H-Pro-Phe-Arg-AMC peptide as substrate preincubated for 15 mins followed by substrate addition measured by fluorescence-based assay; set-up: species or system Oryctolagus cuniculus; details: read-out: Ki(app)
Method in brief: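 Assays ran at 25 °C in 50 mM Tris-HCl, 250 mM NaCl, 1.5 μM BSA, pH 7.5. PKal (nominal 1–2 nM) was preincubated 15 min with serially diluted peptide. […] Human PKal was purified from plasma; rat PKal was made in-house or bought; other species were purified in-house from kaolin-activated plasma.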

Plasma [15] = experiment: Drug metabolism in human plasma assessed as deltaH7Q6 metabolite formation at 50 uM after 18 hrs by MALDI-TOF analysis; format: ADME, cell-free; method in brief: as §4
Plasma [16] = experiment: Drug metabolism in human plasma assessed as deltaL6H7Q6 metabolite formation at 50 uM after 18 hrs by MALDI-TOF analysis; format: ADME, cell-free; method in brief: as §4
Plasma [17] = experiment: Drug metabolism in rat plasma assessed as (5R,8S,11S,14S,17S,20S,23R)-29-[[(2R)-2-acetamido-3-[[(1S)-1-(hydroxymethyl)-2-[[(1S)-2-[(2S)-2-[[(1S)-2-hydroxy-1-methyl-2-oxo-ethyl]carbamoyl]pyrrolidin-1-yl]-1-(1H-indol-3-ylmethyl)-2-oxo-ethyl]amino]-2-oxo-ethyl]amino]-3-oxo-propyl]sulfanylmethyl]-5-amino-14-(3-amino-3-oxo-propyl)-17-(carboxymethyl)-11-(1H-imidazol-5-ylmethyl)-8,20-diisobutyl-6,9,12,15,18,21-hexaoxo-3,25-dithia-7,10,13,16,19,22-hexazabicyclo[25.3.1]hentriaconta-1(31),27,29-triene-23-carboxylic acid metabolite formation at 50 uM after 18 hrs by MALDI-TOF analysis; format: ADME, cell-free; method in brief: as §4

Ki (Coagulation factor X): > 50000 nM
Ki (Prothrombin): > 50000 nM
Ki (Kallikrein-6): > 50000 nM
Ki [3]: > 50000 nM
inhibition (Oryctolagus cuniculus): inactive
Ki (Cathepsin G): > 50000 nM
Compound: CC(=O)N[C@H]1CSCc2cc3cc(c2)CSC[C@@H](NC(=O)[C@H](CCCCNC(=N)N)NC(=O)[C@H](Cc2ccc(O)cc2)NC(=O)C2CCN2C(=O)[C@H](Cc2ccccc2)NC(=O)[C@H](CO)NC1=O)C(=O)N[C@@H](C)CN[C@@H](Cc1cnc[nH]1)C(=O)N[C@@H](CCC(N)=O)C(=O)N[C@@H](CC(=O)O)C(=O)N[C@@H](CC(C)C)C(=O)N[C@H](C(=O)O)CSC3 (some centres undefined)
inhibition (Mus musculus): inactive
inhibition (Rattus norvegicus [1]): Dose-dependent effect
inhibition (Rattus norvegicus [2]): Active

Drug metabolism (Plasma [4]): Metabolite_Detected
half-life at 1 µM [5]: > 24 h
half-life at 4 µM [6]: 7 h
Drug metabolism (Plasma [7]): Metabolite_Detected
Ki (Plasma kallikrein [8]): 0.15 nM
Ki (Plasma kallikrein [9]): 2 nM
clearance [10]: 156 mL/min/kg
Drug metabolism (Plasma [11]): Metabolite_Detected
half-life at 4 µM [12]: 2.8 h
half-life at 4 µM [13]: 1.5 h
Ki ((UniProt A0A8D1M4K5)): 3.6 nM
Ki [14]: 10 nM
Drug metabolism (Plasma [15]): Metabolite_Detected
Drug metabolism (Plasma [16]): Metabolite_Detected
Drug metabolism (Plasma [17]): Metabolite_Detected
Compound: CC(=O)N[C@H]1CSCc2cc3cc(c2)CSC[C@H](NC(=O)[C@H](CCCNC(=N)N)NC(=O)[C@H](C)NC(=O)[C@@H]2CCCN2C(=O)[C@H](Cc2c[nH]c4ccccc24)NC(=O)[C@H](CO)NC1=O)C(=O)N[C@@H](CC(C)C)C(=O)N[C@@H](Cc1cnc[nH]1)C(=O)N[C@@H](CCC(N)=O)C(=O)N[C@@H](CC(=O)O)C(=O)N[C@@H](CC(C)C)C(=O)N[C@H](C(=O)O)CSC3 (Ac-CSWPARCLHQDLC-OH; linker 1-7-13 via TBMB)
